Published values gathered from unrelated publications.
Lines come from different studies, so protocols differ. In brackets after ≈: the same amount, converted by molar mass.

| Compound | tested on | test | system | conditions | quantity | result |
| --- | --- | --- | --- | --- | --- | --- |
| CCCCS(=O)(=O)NCC1COC2(CCN(C(=O)C3(c4ccccc4)CCCC3)CC2)O1 (centres unmarked) | Chikungunya virus | viral replication, inhibitor |  | 40 µM | inhibition | 95% |
| COc1ccc(C=Nc2ccc(SCc3cc(=O)c(O)co3)cc2)cc1 |  | DPPH scavenging, absorbance |  | 30 min | IC50 | 15.6 µM |
| O=C(NCc1ccc(F)cc1)c1cn(Cc2ccc(C(F)(F)F)cc2)c2ccc(Oc3ccccc3)cc2c1=O | MCF7 | cell growth or viability, MTT |  | 48 h | IC50 | 4.36 µM |
| CCc1ccccc1C=Nc1ccc(SCc2cc(=O)c(O)co2)cc1 |  | DPPH scavenging, absorbance |  | 30 min | IC50 | 25.2 µM |
| O=c1c2ccccc2[se]n1-c1ccccc1 | Chikungunya virus | viral replication | Vero | 24 h | IC50 | 2.02 µM |
| O=C(NCc1ccc(Cl)cc1)c1cn(Cc2ccc(Cl)cc2)c2ccc(Oc3ccccc3)cc2c1=O | MCF7 | cell growth or viability, MTT |  | 48 h | IC50 | 171 µM |
| O=c1cc(CSc2ccc(N=Cc3ccc([N+](=O)[O-])cc3)cc2)occ1O |  | DPPH scavenging, absorbance |  | 30 min | IC50 | 28.5 µM |
| CC(C)(C(=O)N1CCC2(CC1)OCC(CN1CCCCS1(=O)=O)O2)c1ccccc1 (centres unmarked) | Chikungunya virus | viral replication, inhibitor |  | 40 µM | inhibition | < 50% |
| O=C(NCc1ccc(F)cc1)c1cn(Cc2ccc(F)cc2)c2ccc(Oc3ccccc3)cc2c1=O | MCF7 | cell growth or viability, MTT |  |  | IC50 | ≥ 200 µM |
| CC(C)C[C@@H](NC(=O)[C@H](C)NC(=O)CNC(=O)[C@@H](NC=O)C(C)C)C(=O)N[C@@H](C)C(=O)N[C@@H](C(=O)N[C@H](C(=O)N[C@@H](C(=O)N[C@@H](Cc1c[nH]c2ccccc12)C(=O)N[C@H](CC(C)C)C(=O)N[C@@H](Cc1cc2ccccc2[nH]1)C(=O)N[C@H](CC(C)C)C(=O)N[C@@H](Cc1c[nH]c2ccccc12)C(=O)N[C@H](CC(C)C)C(=O)N[C@@H](Cc1c[nH]c2ccccc12)C(=O)NCCO)C(C)C)C(C)C)C(C)C | MCF7 | cell growth or viability, SRB |  | 48 h | GI50 | 0.0233 µM |
| O=C(NCc1ccc(C(F)(F)F)cc1)c1cn(Cc2ccc(F)cc2)c2ccc(Oc3ccccc3)cc2c1=O | MCF7 | cell growth or viability, MTT |  | 24 h | IC50 | 109 µM |
| CCCCCCN(CC1COC2(CCN(C(=O)C3(c4ccccc4)CCCC3)CC2)O1)S(=O)(=O)N(C)Cc1ccccc1 (centres unmarked) | Chikungunya virus | viral replication, inhibitor |  | 40 µM | inhibition | 70% |
| Cc1ccc(CNC(=O)c2cn(Cc3ccc(Cl)cc3)c3ccc(Oc4ccccc4)cc3c2=O)cc1 | MCF7 | cell growth or viability, MTT |  | 48 h | IC50 | 105 µM |
| O=c1cc(CSc2ccc(N=Cc3ccccc3C(F)(F)F)cc2)occ1O |  | DPPH scavenging, absorbance |  | 30 min | IC50 | 36.2 µM |
| CC[C@H](C)C[C@H](C)CCCCCCCCC(=O)N[C@H]1C[C@@H](O)[C@@H](NCCN)NC(=O)[C@@H]2[C@@H](O)CCN2C(=O)[C@H]([C@H](O)CCN)NC(=O)[C@H]([C@H](O)[C@@H](O)c2ccc(O)cc2)NC(=O)[C@@H]2C[C@@H](O)CN2C(=O)[C@H]([C@@H](C)O)NC1=O | Candidozyma auris | microbial growth, broth dilution |  | 48 h | MIC | 2 µg/mL (≈ 1.83 µM) |
| CCc1ccc(C=Nc2ccc(SCc3cc(=O)c(O)co3)cc2)cc1 |  | DPPH scavenging, absorbance |  | 30 min | IC50 | 20.5 µM |
| S=P1(C2CCCCC2)CCCCC1 | SW-620 | cell growth or viability, MTT |  | 72 h | IC50 | > 100 µM |
